From PMC4980657 (Journal of medicinal chemistry, 2015)
Like-named read-outs stand apart in the source and are kept apart here.

Assays:
[1] = target: PCP binding site of the NMDA receptor; details: rat brain membranes, cited from earlier work; for Ki: read-out: [3H]TCP Ki; for inhibition (%) of [3H]TCP binding: test ligand at 1.0 μM
[2] = target: PCP binding site of the NMDA receptor; details: read-out: Ki vs [3H]1; cited from earlier work
[3] = system: PCP binding site of the NMDA receptor; details: mean from two experiments, rat brain membranes; for inhibition (%) of [3H]TCP binding: test ligand at 1.0 μM
Method in brief: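 Outsourced to a contract lab using rat brain membrane suspensions and [3H]TCP as radioligand. Test ligands were first screened at 1 μM for percent inhibition of [3H]TCP binding. […] Values are the mean of two experiments.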

Row | Structure (SMILES) | Ki [1] [nM] | inhibition (%) of [3H]TCP binding [1] [%] | Ki [2] [nM] | inhibition (%) of [3H]TCP binding [3] [%] | Ki ([3]; read-out: [3H]TCP Ki) [nM]
1 | CN(C(=N)Nc1cccc2ccccc12)c1cccc(C(F)(F)F)c1 [compound 7, 1-Methyl-3-(naphthalen-1-yl)-1-(3-(trifluoromethyl)phenyl)guanidine] | 18.3 | 107 | 2.68 |  | 
2 | CN(C(N)=Nc1cccc2ccccc12)c1cccc(I)c1 [compound 3, reference compound] | 31.9 | 106 |  |  | 
3 | CN(C(=N)Nc1cc(SCF)ccc1Cl)c1cccc(C(F)(F)F)c1 [compound 46, 3-(2-Chloro-5-(fluoromethylthio)phenyl)-1-methyl-1-(3-(trifluoromethyl)phenyl)guanidine] |  |  |  | 57.5 | 
4 | CN(C(=N)Nc1cccc2ccccc12)c1cc(C(F)(F)F)ccc1F [compound 13, 1-(6-fluoro-3-(trifluoromethyl)phenyl)-1-methyl-3-(naphthalen-1-yl)guanidine] |  |  |  | 91.0 | 13
